Data: PubChem BioAssay AID624070 (Broad Institute, 2012)
Inconclusive results are not listed. Active and inactive are the calls of the source.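 The calls were made as follows: active = fitted curve crosses -35% change at a dose up to twice the top valid dose; inconclusive = flat fit showing 30 to 70% drop, or poor fit; inactive = the rest, including rises or flat curves.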

assay: P. aeruginosa growth delay under iron chelation, dose response, whole organism, absorbance 405 nm, EDDHA, dry powder, set 5 (AID 624070); conditions: P. aeruginosa ATCC 15692 + EDDHA, A405, 24-30 h; series mostly up to 120 µM
Outline: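 material = Pseudomonas aeruginosa strain ATCC 15692, whole bacterial cells | quantity = final OD600 0.0000005 bacteria | medium = succinate M9 minimal growth medium, pH 7.0 | probe or stimulus = iron chelator EDDHA at 2 µM final | incubation = bacterial growth with compound for 24–30 h at 37 °C | signal = absorbance at 405 nm reflecting pyoverdine production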

outcome, inactive:
N#CC(c1ccc(F)cc1)c1cccc(Cl)n1 (stereo not drawn)
Clc1ccc(C(c2cccc(Cl)n2)c2nn[nH]n2)cc1 (stereo not drawn)
N#CC1c2ccc(Cl)cc2CCc2cccnc21 (stereo not drawn)
N#CC(c1ccc(C(F)(F)F)c(Cl)n1)c1ccccc1OC(F)(F)F (stereo not drawn)
COCCC(C#N)c1ccc(F)cc1 (stereo not drawn)
N#CC(c1ccc(Cl)cc1)c1ccccn1 (stereo not drawn)
N#Cc1cccc(C(C#N)c2ccc(F)cc2)n1 (stereo not drawn)
COCCNC(C#N)c1ccc(Cl)cc1 (stereo not drawn)
CCCCC(C#N)c1ccc(F)cc1 (stereo not drawn)
N#CC(c1ccc(Cl)cc1)N1CCCC1 (stereo not drawn)
CCCCC(C#N)c1ccc(F)cn1 (stereo not drawn)
CCCCC(C#N)c1ccccn1 (stereo not drawn)
COCCC(C#N)c1ccc(Cl)cc1 (stereo not drawn)
COCCOCCC(C#N)c1ccc(F)cc1 (stereo not drawn)
COCCOCCC(C#N)c1ccc(Cl)cc1 (stereo not drawn)
CCCCC(C#N)c1ccc(Cl)cc1 (stereo not drawn)
CN(C)CCCC(C#N)c1ccc(Cl)cc1 (stereo not drawn)
CCCCC(C#N)c1ccc(Cl)cn1 (stereo not drawn)
